From ChEMBL document CHEMBL1131440, “Synthesis and potent antifolate activity and cytotoxicity of B-ring deaza analogues of the nonpolyglutamatable dihydrofolate reductase inhibitor Nalpha-(4-amino-4-deoxypteroyl)-Ndelta-hemiphthaloyl- L-ornithine (PT523)” (J Med Chem, 1998)
pIC50, pKi: −log10 of the molar value.

Columns and labels:
HL-60 = test: Compound was evaluated for in vitro activity against HL-60(TB) leukemia cell lines (Human tumor cells ); type: functional, cell-based
How it was run: (§1)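 NCI Developmental Therapeutics Program human tumor cell panel; drug exposure in 96-well plates for the last 48 h of a 72-h incubation, then cells stained for total protein with sulforhodamine B per the standard NCI protocol. Data supplied by NCI.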

BT-549 = test: Compound was evaluated for in vitro activity against BT-549 breast cancer cell lines (Human tumor cells ); type: functional, cell-based; how it was run: as §1
COLO 205 = test: Compound was evaluated for in vitro activity against COLO 205 Colon cell lines (Human tumor cells ); type: functional, cell-based
How it was run: (§2)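 Total protein then stained with sulforhodamine B following the standard NCI protocol. Data supplied by the NCI Developmental Therapeutics Program.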

Hs-578T = test: Compound was evaluated for in vitro activity against Hs 578.T breast cancer cell lines (Human tumor cells ); type: functional, cell-based; how it was run: as §1
Malme-3M = test: Compound was evaluated for in vitro activity against MALME-3M Melanoma cell lines (Human tumor cells ); type: functional, cell-based; how it was run: as §1
[1] = Compound was tested for in vitro antitumor activity, using SCC25 human head and neck squamous carcinoma cells; type: functional; settings: SCC-25
How it was run: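 Clonogenic assay: SCC25 cells exposed to graded drug concentrations for 72 h at 37 °C, 5% CO2, in DMEM with 10% FBS and hydrocortisone ([…]). Then replated as single cells at drug-dependent densities and grown in drug-free medium 10-14 days. Colonies stained with crystal violet; only colonies of ≥50 cells scored. IC50 is mean ± SD of ≥3 assays on different days.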

SF-268 = test: Compound was evaluated for in vitro activity against SF-268 CNS cell lines (Human tumor cells ); type: functional, cell-based; how it was run: as §1
SK-MEL-2 = test: Compound was evaluated for in vitro activity against SK-MEL-2 Melanoma cell lines (Human tumor cells ); type: functional, cell-based; how it was run: as §1
A549 = test: Compound was evaluated for in vitro activity against A549/ATCC lung cancer cell lines (Human tumor cells )
HCT-116 = test: Compound was evaluated for in vitro activity against HCT116 Colon cell lines (Human tumor cells ); type: functional, cell-based; how it was run: as §1
DU-145 = test: Compound was evaluated for in vitro activity against DU-145 prostate cell lines (Human tumor cells ); type: functional, cell-based; how it was run: as §1
UACC-257 = test: Compound was evaluated for in vitro activity against UACC-257 Melanoma cell lines (Human tumor cells ); type: functional, cell-based; how it was run: as §1
NCI-H23 = test: Compound was evaluated for in vitro activity against NCI-H23 lung cancer cell lines (Human tumor cells ); type: functional, cell-based; how it was run: as §1
HCT-15 = test: Compound was evaluated for in vitro activity against HCT-15 Colon cell lines (Human tumor cells ); type: functional, cell-based; how it was run: as §1
TK-10 = test: Compound was evaluated for in vitro activity against TK-10 kidney cell lines (Human tumor cells ); type: functional, cell-based; how it was run: as §1
NCI-H226 = test: Compound was evaluated for in vitro activity against NCI-H226 lung cancer cell lines (Human tumor cells ); type: functional, cell-based; how it was run: as §1
OVCAR-3 = test: Compound was evaluated for in vitro activity against OVCAR-3 Ovary cell lines (Human tumor cells ); type: functional, cell-based; how it was run: as §2
ACHN = test: Compound was evaluated for in vitro activity against ACHN kidney cell lines (Human tumor cells ); type: functional, cell-based; how it was run: as §1
RXF 393 = test: Compound was evaluated for in vitro activity against RXF-393 kidney cell lines (Human tumor cells ); type: functional, cell-based; how it was run: as §1
SF-539 = test: Compound was evaluated for in vitro activity against SF-539 CNS cell lines (Human tumor cells ); type: functional, cell-based; how it was run: as §2
K562 = test: Compound was evaluated for in vitro activity against K562 leukemia cell lines (Human tumor cells ); type: functional, cell-based; how it was run: as §1
CCRF-CEM = test: Compound was evaluated for in vitro activity against CCRF-CEM leukemia cell lines (Human tumor cells ); type: functional, cell-based; how it was run: as §1
LOX IMVI = test: Compound was evaluated for in vitro activity against LOXIMV1 Melanoma cell lines (Human tumor cells ); type: functional, cell-based; how it was run: as §2
PC-3 = test: Compound was evaluated for in vitro activity against PC-3 prostate cell lines (Human tumor cells ); type: functional, cell-based; how it was run: as §1
UACC-62 = test: Compound was evaluated for in vitro activity against UACC-62 Melanoma cell lines (Human tumor cells ); type: functional, cell-based; how it was run: as §1
HCC 2998 = test: Compound was evaluated for in vitro activity against HCC2998 Colon cell lines (Human tumor cells ); type: functional, cell-based; how it was run: as §1
MDA-MB-435 = test: Compound was evaluated for in vitro activity against MDA-MB-435 breast cancer cell lines (Human tumor cells ); type: functional, cell-based; how it was run: as §1
KM12 = test: Compound was evaluated for in vitro activity against KM-12 Colon cell lines (Human tumor cells ); type: functional, cell-based; how it was run: as §1
A498 = test: Compound was evaluated for in vitro activity against A498 kidney cell lines (Human tumor cells ); type: functional, cell-based; how it was run: as §1
M14 = test: Compound was evaluated for in vitro activity against M14 Melanoma cell lines (Human tumor cells ); type: functional, cell-based; how it was run: as §1
NCI-H522 = test: Compound was evaluated for in vitro activity against NCI-H522 lung cancer cell lines (Human tumor cells ); type: functional, cell-based; how it was run: as §1
U-251 = test: Compound was evaluated for in vitro activity against U251 CNS cell lines (Human tumor cells ); type: functional, cell-based; how it was run: as §1
SNB- = test: Compound was evaluated for in vitro activity against […] CNS cell lines (Human tumor cells ); type: functional, cell-based; how it was run: as §1
MCF7 = test: Compound was evaluated for in vitro activity against MCF-7 breast cancer cell lines (Human tumor cells ); type: functional, cell-based; how it was run: as §2
OVCAR-5 = test: Compound was evaluated for in vitro activity against OVCAR-5 Ovary cell lines (Human tumor cells ); type: functional, cell-based; how it was run: as §1
OVCAR-8 = test: Compound was evaluated for in vitro activity against OVCAR-8 Ovary cell lines (Human tumor cells ); type: functional, cell-based; how it was run: as §1
OVCAR-4 = test: Compound was evaluated for in vitro activity against OVCAR-4 Ovary cell lines (Human tumor cells ); type: functional, cell-based; how it was run: as §1
SK-MEL-28 = test: Compound was evaluated for in vitro activity against SK-MEL28 Melanoma cell lines (Human tumor cells ); type: functional, cell-based; how it was run: as §1
T47D = test: Compound was evaluated for in vitro activity against T-47D breast cancer cell lines (Human tumor cells ); type: functional, cell-based; how it was run: as §1
NCI/ADR-RES = test: Compound was evaluated for in vitro activity against NCI/ADR-RES breast cancer cell lines (Human tumor cells ); type: functional, cell-based; how it was run: as §2
EKVX = test: Compound was evaluated for in vitro activity against EKVX lung cancer cell lines (Human tumor cells ); type: functional, cell-based; how it was run: as §1
IGROV-1 = test: Compound was evaluated for in vitro activity against IGROV1 Ovary cell lines (Human tumor cells ); type: functional, cell-based; how it was run: as §1
NCI-H460 = test: Compound was evaluated for in vitro activity against NCI-H460 lung cancer cell lines (Human tumor cells ); type: functional, cell-based; how it was run: as §1
RPMI-8226 = test: Compound was evaluated for in vitro activity against RPMI-8226 leukemia cell lines (Human tumor cells ); type: functional, cell-based; how it was run: as §1
SR = test: Compound was evaluated for in vitro activity against SR leukemia cell lines (Human tumor cells ); type: functional, cell-based; how it was run: as §1
HOP-92 = test: Compound was evaluated for in vitro activity against HOP-92 lung cancer cell lines (Human tumor cells ); type: functional, cell-based; how it was run: as §1
Dihydrofolate reductase = biological target: T1, Dihydrofolate reductase (Homo sapiens, UniProt P00374); test: Compound was evaluated for the inhibition of Dihydrofolate reductase at concentration ranged from 0.15-0.50 uM
T1 sequence (P00374 whole entry): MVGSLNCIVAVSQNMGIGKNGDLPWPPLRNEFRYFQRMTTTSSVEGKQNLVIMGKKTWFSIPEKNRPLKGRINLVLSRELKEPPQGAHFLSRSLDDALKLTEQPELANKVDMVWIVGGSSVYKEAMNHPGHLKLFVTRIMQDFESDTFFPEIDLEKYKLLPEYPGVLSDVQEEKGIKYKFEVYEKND

SF-295 = test: Compound was evaluated for in vitro activity against SF-295 CNS cell lines (Human tumor cells ); type: functional, cell-based; how it was run: as §1
SK-MEL-5 = test: Compound was evaluated for in vitro activity against SK-MEL-5 Melanoma cell lines (Human tumor cells ); type: functional, cell-based; how it was run: as §1
MOLT-4 = test: Compound was evaluated for in vitro activity against MOLT-4 leukemia cell lines (Human tumor cells ); type: functional, cell-based; how it was run: as §1
786-0 = test: Compound was evaluated for in vitro activity against 786-0 kidney cell lines (Human tumor cells ); type: functional, cell-based; how it was run: as §1

Compound: Cc1c(CNc2ccc(C(=O)NC(CCCNC(=O)c3ccccc3C(=O)O)C(=O)O)cc2)cnc2nc(N)nc(N)c12 (stereo not given)
- pIC50 (HL-60): > 9.00
- pIC50 (BT-549): < 6.00
- pIC50 (COLO 205): 8.17
- pIC50 (Hs-578T): 7.00
- pIC50 (Malme-3M): 7.33
- pIC50 [1]: 9.14
- pIC50 (SF-268): 9.44
- pIC50 (SK-MEL-2): < 6.00
- pIC50 (A549): 9.38
- pIC50 (HCT-116): 9.24
- pIC50 (DU-145): > 9.00
- pIC50 (UACC-257): 6.33
- pIC50 (NCI-H23): 8.82
- pIC50 (HCT-15): 9.35
- pIC50 (TK-10): < 6.00
- pIC50 (NCI-H226): 9.21
- pIC50 (OVCAR-3): 7.77
- pIC50 (ACHN): 9.41
- pIC50 (RXF 393): 6.42
- pIC50 (SF-539): 9.34
- pIC50 (K562): > 10.00
- pIC50 (CCRF-CEM): 9.24
- pIC50 (LOX IMVI): > 10.00
- pIC50 (PC-3): > 10.00
- pIC50 (UACC-62): 9.40
- pIC50 (HCC 2998): 9.05
- pIC50 (MDA-MB-435): 9.22
- pIC50 (KM12): 9.28
- pIC50 (A498): < 6.00
- pIC50 (M14): 9.18
- pIC50 (NCI-H522): 8.82
- pIC50 (U-251): 8.44
- pIC50 (SNB-): 8.66
- pIC50 (MCF7): 9.15
- pIC50 (OVCAR-5): 6.70
- pIC50 (OVCAR-8): 9.49
- pIC50 (OVCAR-4): < 6.00
- pIC50 (SK-MEL-28): 6.72
- pIC50 (T47D): < 6.00
- pIC50 (NCI/ADR-RES): 9.52
- pIC50 (EKVX): 8.60
- pIC50 (IGROV-1): 9.28
- pIC50 (NCI-H460): 9.42
- pIC50 (RPMI-8226): 9.08
- pIC50 (SR): 9.35
- pIC50 (HOP-92): < 6.00
- pKi (Dihydrofolate reductase): 12.40
- pIC50 (SF-295): 9.23
- pIC50 (SK-MEL-5): 9.19
- pIC50 (MOLT-4): 9.24
- pIC50 (786-0): > 10.00

Compound: Nc1nc(N)c2nc(CNc3ccc(C(=O)NC(CCCNC(=O)c4ccccc4C(=O)O)C(=O)O)cc3)cnc2n1 (stereo not given)
- pIC50 (HL-60): 9.39
- pIC50 (BT-549): < 6.00
- pIC50 (Hs-578T): < 7.00
- pIC50 [1]: 8.74
- pIC50 (SF-268): 9.14
- pIC50 (SK-MEL-2): < 7.00
- pIC50 (A549): 9.24
- pIC50 (HCT-116): 9.74
- pIC50 (UACC-257): 7.60
- pIC50 (NCI-H23): 8.59
- pIC50 (HCT-15): 9.22
- pIC50 (TK-10): 8.02
- pIC50 (NCI-H226): < 7.00
- pIC50 (OVCAR-3): 7.34
- pIC50 (ACHN): 9.09
- pIC50 (RXF 393): 8.07
- pIC50 (SF-539): 8.64
- pIC50 (K562): 9.52
- pIC50 (CCRF-CEM): 8.82
- pIC50 (LOX IMVI): 9.64
- pIC50 (PC-3): < 7.00
- pIC50 (UACC-62): 9.25
- pIC50 (HCC 2998): 8.89
- pIC50 (MDA-MB-435): 8.51
- pIC50 (KM12): 8.66
- pIC50 (A498): < 6.00
- pIC50 (M14): < 7.00
- pIC50 (NCI-H522): 8.19
- pIC50 (U-251): 8.28
- pIC50 (SNB-): < 7.00
- pIC50 (OVCAR-5): 9.00
- pIC50 (OVCAR-8): 9.28
- pIC50 (OVCAR-4): < 7.00
- pIC50 (T47D): < 6.00
- pIC50 (IGROV-1): < 7.00
- pIC50 (NCI-H460): 9.37
- pIC50 (RPMI-8226): < 7.00
- pIC50 (SR): 9.38
- pIC50 (HOP-92): 8.12
- pKi (Dihydrofolate reductase): 12.46
- pIC50 (SF-295): 9.29
- pIC50 (SK-MEL-5): 8.33
- pIC50 (MOLT-4): 8.28
- pIC50 (786-0): 9.30
